Data set [1] concerns Helicobacter pylori. Description: Urease activity was determined in wild type-H pylori, CCUG 15818, at a concentration of 1 uM. In a few lines: (§1)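 CCUG 15818 grown 3 days at 37 °C microaerophilic on Columbia blood agar, washed three times in PBS at assay pH, set to A560 0.3. Cells preincubated with compound (MeOH or DMSO, ≤1% solvent) for 30 min at 37 °C, then mixed 1:1 with 200 mM urea for 10 min. Ammonia read by nitroprusside-catalysed phenol–hypochlorite at A650 against (NH4)2SO4. Compound colour blank subtracted; expressed as % of control.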

Data set [2] deals with Helicobacter pylori. The experiment in a line: Urease activity in H pylori, CCUG 15818, at 10 uM. In a few lines:
as §1

For data set [3], the system named is Helicobacter pylori. The experiment in a line: Urease activity in wild type H pylori, CCUG 15818, at 100 uM. In a few lines:
as §1

The nature of data set [4]: Relative retention time of the compound. The data set is classed as ADME.
Data set [5] can be described thus: pKa value of the compound (benzimidazole ring substitutions dependent). Particulars: read-out: pKabz. Type of data set: physicochemical.
Data set [6] is described as follows: Half life at pH 7 is a measure of the rate by which the compound is converted to the active species. Type of data set: ADME. Particulars: buffer.
Data set [7] in a line: pKa value of the compound (pyridine ring substitutions dependent). Type of data set: physicochemical. Particulars: read-out: pKapy.
In data set [8] the test system is Helicobacter pylori. The experiment in a line: Urease activity was determined in wild type-H pylori, CCUG 15818, at a concentration of 10 nM. In a few lines: (§2)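 Washed whole cells grown 3 days at 37 °C under microaerophilic conditions, resuspended in PBS at assay pH to A560 = 0.3. Compound (in MeOH or DMSO, ≤1% solvent) preincubated 30 min at 37 °C with shaking. 200 mM urea added 1:1; stopped after 10 min with phenol–nitroprusside/hypochlorite reagents, 15 min colour, A650 vs (NH4)2SO4 standard; percent of control.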

For data set [9], the system named is Helicobacter pylori. Description: Urease activity was determined in wild type-H pylori, CCUG 15818, at a concentration of 100 nM. Put shortly:
as §2

Data set [10] has as its system Helicobacter pylori. The experiment in a line: Urease activity was determined in wild type-H pylori, CCUG 15818, at a concentration of 1 nM. In a few lines:
as §2

A short description of data set [11]: Half life at pH 6 is a measure of the rate by which the compound is converted to the active species. Particulars: buffer.
Data set [12] relates to Helicobacter pylori. The experiment in a line: Urease activity was determined in wild type-H pylori, CCUG 15818, at a concentration of 1 uM at pH 6.
Data set [13] can be described thus: pKa value of the compound (pyridine ring substitutions dependent) at pH 6. Type of data set: physicochemical. Particulars: read-out: pKapy.
Data set [14] is described as follows: Relative retention time at pH 6. Type of data set: ADME. Particulars: buffer.
Data set [15] concerns Helicobacter pylori. The experiment in a line: Urease activity was determined in wild type-H pylori, CCUG 15818, at a concentration of 10 uM at pH 6.
Data set [16] relates to Helicobacter pylori. The experiment in a line: Urease activity was determined in wild type-H pylori, CCUG 15818, at a concentration of 100 uM at pH 6.
Data set [17] is described as follows: pKa value of the compound (benzimidazole ring substitutions dependent) at pH 6. Type of data set: physicochemical. Particulars: read-out: pKabz.
In data set [18] the test system is Helicobacter pylori. Description: Urease activity was determined in wild type-H pylori, CCUG 15818 in the presence of beta mercaptoethanol at a concentration of 100 uM. Put shortly: (§3)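 Intact CCUG 15818 cells (A560 0.3, washed in PBS) preincubated 30 min at 37 °C with compound at 1, 10 or 100 μM plus 100 μM β-mercaptoethanol. Urea was then added 1:1 from a 200 mM solution. After 10 min, ammonia was measured by indophenol (phenol–hypochlorite/nitroprusside) absorbance at 650 nm and expressed as % of control.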

The subject of data set [19] is Helicobacter pylori. The experiment in a line: Urease activity was determined in wild type-H pylori, CCUG 15818 in the presence of beta mercaptoethanol at a concentration of 1 uM. In a few lines:
as §3

In data set [20] the test system is Helicobacter pylori. The experiment in a line: Urease activity was determined in wild type-H pylori, CCUG 15818 in the presence of beta mercaptoethanol at a concentration of 10 uM. Put shortly: as §3

SMILES strings stand for the structures.

Consider `COc1ccc2[nH]c(SCc3ncc(C)c(OC)c3C)nc2c1`, for which the Urease activity (% of control) with Helicobacter pylori [1] was 109%; with Helicobacter pylori [2], 101%; with Helicobacter pylori [3], 99%.

The term half-life denotes the time in which the quantity being followed falls by half. Take `COc1ccnc(C[S+]([O-])c2nc3cc(CO)ccc3[nH]2)c1C` (configuration not stated): the results for the Urease activity (% of control) in the data set with Helicobacter pylori [1], in the data set with Helicobacter pylori [2] and in the data set on Helicobacter pylori [3] were 72%, 38% and 32%, respectively. Moreover, the “Log k'o” value in [4] is recorded as 0.18. The pKa amounted to 8.6 in data set [5] and 4.7 in data set [7]. The molecule further yielded a half-life in data set [6] of 1 h.

Take `COc1ccc2[nH]c([S+]([O-])Cc3nccc(OC(C)C)c3C)nc2c1` (configuration not stated): the Urease activity (% of control) worked out at 86% in the data set on Helicobacter pylori [1], 35% in the data set on Helicobacter pylori [2] and 0% with Helicobacter pylori [3]. For the same molecule, the “Log k'o” value in data set [4] is 1.22. The figures for the pKa in [5] and in [7] were 8.9 and 5.1, respectively. In data set [6], this molecule came in with a half-life of 1.5 h.

As for `NP(N)(=O)NC(=O)c1ccc(F)cc1`, the results for the Control with Helicobacter pylori [8], in the data set with Helicobacter pylori [9] and in the data set with Helicobacter pylori [10] were 10%, 0% and 80%, respectively.

Regarding `COc1ccnc(C[S+]([O-])c2nc3c(F)cc(F)cc3[nH]2)c1` (configuration not stated), the values for the Urease activity (% of control) in the data set on Helicobacter pylori [1], in the data set on Helicobacter pylori [2] and in the data set on Helicobacter pylori [3] were 106%, 89% and 80%, respectively. Further, in data set [4], the “Log k'o” value was found to be 0.09. The figures for the pKa in data set [5] and in data set [7] were 7.6 and 4.1, respectively. In data set [6], the half-life stood at 32 h.

On to `Cc1cc(C)c(C[S+]([O-])c2nc3cc(Cl)ccc3[nH]2)nc1C` (configuration not stated), for which the Urease activity (% of control) in the data set with Helicobacter pylori [1] was determined as 97%; in the data set with Helicobacter pylori [2] it was 105%; in the data set on Helicobacter pylori [3], 164%.

As for `COc1c(OCC2CC2)ccnc1C[S+]([O-])c1nc2cc(F)ccc2[nH]1` (configuration not stated), the Urease activity (% of control) came to 104% in the data set on Helicobacter pylori [1], 94% in the data set on Helicobacter pylori [2] and 84% in the data set with Helicobacter pylori [3]. Moreover, the “Log k'o” value in data set [4] is given as 1.16. The pKa in data set [5] stood at 8.4; in [7] it was 3.8. In data set [6], this molecule gave a half-life of 50 h.

For the molecule `COc1ccc2[nH]c([S+]([O-])Cc3ncc(C)c(OC)c3C)nc2c1` (configuration not stated) [OMEPRAZOLE], the half-life in data set [11] amounted to 0.917 h; in data set [6], 23 h. In addition, the Urease activity (% of control) amounted to 109% with Helicobacter pylori [1], 96% with Helicobacter pylori [2] and 64% in the data set on Helicobacter pylori [3]. Besides, the “Log k'o” value in [4] and in [14] was 0.83 each time. The Control turned out to be 115% with Helicobacter pylori [12], 88% in the data set on Helicobacter pylori [15] and 28% in the data set on Helicobacter pylori [16]. For the same molecule, the pKa in data set [5] amounted to 8.7; in data set [13], 4; in data set [7], 4; in data set [17] it was 8.7.

Take `COc1ccnc(C[S+]([O-])c2nc3c(F)cccc3[nH]2)c1` (configuration not stated): the Urease activity (% of control) in the data set with Helicobacter pylori [1] was 93%; in the data set with Helicobacter pylori [2] it was 95%; in the data set with Helicobacter pylori [3], 58%. Moreover, the “Log k'o” value in data set [4] is recorded as 0.26. Besides, the pKa in [5] came out at 7.5; in [7], 4.4. Besides, in [6], the half-life came out at 23 h.

For `COc1ccnc(C[S+]([O-])c2nc3cc(C(C)(C)C)ccc3[nH]2)c1C` (configuration not stated), the “Log k'o” value in [4] turned out to be 1.55. The pKa in [5] came to 9.1; in data set [7] it was 4.8. The molecule further yielded a half-life in data set [6] of 1 h. Further, the Control with Helicobacter pylori [18] was 106%; with Helicobacter pylori [19], 105%; in the data set with Helicobacter pylori [20], 95%. The Urease activity (% of control) in the data set with Helicobacter pylori [2] came to 42%; in the data set on Helicobacter pylori [3] it was 1%.

For the molecule `COc1ccnc(C[S+]([O-])c2nc3cc4c(cc3[nH]2)CCC4)c1C` (configuration not stated), the Urease activity (% of control) in the data set with Helicobacter pylori [1] was 36%; in the data set on Helicobacter pylori [2], 35%; in the data set with Helicobacter pylori [3], 0%. In data set [4], the “Log k'o” value came out at 1.21. Besides, the pKa in data set [5] amounted to 9.4; in data set [7], 4.9. The molecule further had a half-life in data set [6] of 1.17 h.

As for `CCOc1ccnc(C[S+]([O-])c2nc3ccccc3[nH]2)c1C` (configuration not stated), the results for the Urease activity (% of control) in the data set with Helicobacter pylori [1], with Helicobacter pylori [2] and in the data set on Helicobacter pylori [3] were 76%, 38% and 8%, respectively. Moreover, the “Log k'o” value in data set [4] was determined as 0.92. Moreover, the pKa in [5] was 8.8; in data set [7] it was 4.9. Besides, in data set [6], the half-life came to 0.9 h.

Turning to `COc1ccnc(C[S+]([O-])c2nc3cc(F)c(F)cc3[nH]2)c1OC` (configuration not stated), in data set [4], the “Log k'o” value came to 0.6. The figures for the pKa in data set [5] and in data set [7] were 7.8 and 3.6, respectively. The molecule further returned a half-life in data set [6] of 69 h.

For `Cc1c(OCC(F)(F)F)ccnc1C[S+]([O-])c1nc2ccccc2[nH]1` (configuration not stated) [LANSOPRAZOLE], the Urease activity (% of control) worked out at 105% in the data set on Helicobacter pylori [1], 103% in the data set on Helicobacter pylori [2] and 29% with Helicobacter pylori [3]. Moreover, the “Log k'o” value in [4] came to 1.1. The pKa in data set [5] came out at 8.7; in data set [7], 3.9. The half-life in data set [6] amounted to 13 h.

The values above are taken from ChEMBL document CHEMBL1128210, “Structure-activity relationship of omeprazole and analogues as Helicobacter pylori urease inhibitors” (J Med Chem, 1995).
